The source made the active and inactive calls. The rule behind the calls is not given here.

A word on the Ki: it is the dissociation constant of the complex between target and ligand, obtained from inhibition or displacement. Read a low Ki as a stronger hold on the target. For orientation: Emax means the maximal effect, on the per cent scale that the assay sets. For orientation: inhibition means the percentage by which the read-out fell short of the control. For orientation: EC50 means the concentration needed to bring the measured effect to its halfway point. High values mean weaker potency, low ones greater potency.

The target in test [1] is 5-HT1D/5-HT1F (Homo sapiens) (UniProt P30939+P28221). In words: Selectivity index, ratio of Ki for human 5HT1D receptor to Ki for human 5HT1F receptor. A digest of the protocol: (§1)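 Ratio of the Ki at the 5-HT1A, 5-HT1B or 5-HT1D receptor to the Ki at the 5-HT1F receptor. Each Ki comes from at least two radioligand binding determinations in cell lines expressing the human receptor.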

Test [2] has as its target 5-HT1A/5-HT1F (Homo sapiens) (UniProt P30939+P08908). Put plainly: Selectivity index, ratio of Ki for human 5HT1A receptor to Ki for human 5HT1F receptor. A digest of the protocol: as §1
In test [3] the target is T1, 5-hydroxytryptamine receptor 1F (Homo sapiens, UniProt P30939).
T1 sequence (P30939 whole entry): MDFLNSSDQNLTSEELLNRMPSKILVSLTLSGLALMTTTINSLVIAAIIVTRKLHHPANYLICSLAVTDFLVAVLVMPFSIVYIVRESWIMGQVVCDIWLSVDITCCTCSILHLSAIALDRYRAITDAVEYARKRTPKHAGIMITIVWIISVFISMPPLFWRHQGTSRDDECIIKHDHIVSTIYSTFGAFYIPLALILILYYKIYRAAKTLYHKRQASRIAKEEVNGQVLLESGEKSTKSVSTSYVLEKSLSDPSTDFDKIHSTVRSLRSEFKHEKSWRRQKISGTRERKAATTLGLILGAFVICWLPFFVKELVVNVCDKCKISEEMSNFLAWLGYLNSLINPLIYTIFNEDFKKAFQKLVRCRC
In words: Binding affinity to human 5HT1F receptor by radioligand binding assay. The gist of the method:
(§2)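 In vitro radioligand displacement binding on cell lines expressing the appropriate human serotonin receptor subtype. Affinity is expressed as Ki (nM), each the mean of at least two determinations.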

Test [4] addresses 5-HT1B/5-HT1F (Homo sapiens) (UniProt P30939+P28222). In words: Selectivity index, ratio of Ki for human 5HT1B receptor to Ki for human 5HT1F receptor. The gist of the method: as §1
Test [5] addresses T2, 5-hydroxytryptamine receptor 1F (Homo sapiens) (UniProt P30939).
T2 sequence (whole entry): T1 sequence (P30939 whole entry)
In words: Agonist activity at human 5HT1F receptor expressed in LM(tk-) cells by [35S]GTPgammaS binding assay relative to 5-HT. Type of test: functional, cell-based. A general note: Binding of GTPγS marks nucleotide exchange on a G protein.

Test [6] concerns the target 5-hydroxytryptamine receptor 1B (Homo sapiens) (UniProt P28222). In words: Inhibition of radioligand binding to human 5HT1B receptor at 10 uM. A digest of the protocol: (§3)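 Single-concentration radioligand displacement at 10 µM test compound in cell lines expressing the human 5-HT1A, 5-HT1B or 5-HT1D receptor. Read-out is percent inhibition of radioligand binding.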

For test [7] the target is unchanged. Put plainly: Binding affinity to human 5HT1B receptor by radioligand binding assay. The gist of the method: as §2
Test [8] has as its target T1, 5-hydroxytryptamine receptor 1F. In words: Agonist activity at human 5HT1F receptor expressed in LM(tk-) cells by [35S]GTPgammaS binding assay. Type of test: functional, cell-based.
Test [9] addresses 5-hydroxytryptamine receptor 1D (Homo sapiens) (UniProt P28221). Put plainly: Binding affinity to human 5HT1D receptor by radioligand binding assay. A digest of the protocol:
as §2

The target is the same in test [10]. Put plainly: Inhibition of radioligand binding to human 5HT1D receptor at 10 uM. The gist of the method: as §3
For test [11], the target named is T3, 5-hydroxytryptamine receptor 1A (Homo sapiens) (UniProt P08908).
T3 sequence (whole entry): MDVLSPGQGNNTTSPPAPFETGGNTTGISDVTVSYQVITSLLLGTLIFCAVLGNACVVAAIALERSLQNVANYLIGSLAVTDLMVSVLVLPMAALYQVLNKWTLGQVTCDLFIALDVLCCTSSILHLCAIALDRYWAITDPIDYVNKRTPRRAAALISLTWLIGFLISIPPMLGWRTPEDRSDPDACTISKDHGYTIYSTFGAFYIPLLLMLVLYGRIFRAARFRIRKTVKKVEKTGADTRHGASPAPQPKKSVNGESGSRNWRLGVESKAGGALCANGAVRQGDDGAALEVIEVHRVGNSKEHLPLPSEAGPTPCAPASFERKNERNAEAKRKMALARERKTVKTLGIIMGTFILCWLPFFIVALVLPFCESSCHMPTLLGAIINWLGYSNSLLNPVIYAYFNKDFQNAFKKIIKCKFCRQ
In words: Binding affinity to human 5HT1A receptor by radioligand binding assay. The gist of the method: as §2

The target in test [12] is T3, 5-hydroxytryptamine receptor 1A (Homo sapiens). In words: Inhibition of radioligand binding to human 5HT1A receptor at 10 uM. A digest of the protocol: as §3

5-HT1D/5-HT1F (Homo sapiens), sequence (P28221 whole entry, looked up, one chain of several): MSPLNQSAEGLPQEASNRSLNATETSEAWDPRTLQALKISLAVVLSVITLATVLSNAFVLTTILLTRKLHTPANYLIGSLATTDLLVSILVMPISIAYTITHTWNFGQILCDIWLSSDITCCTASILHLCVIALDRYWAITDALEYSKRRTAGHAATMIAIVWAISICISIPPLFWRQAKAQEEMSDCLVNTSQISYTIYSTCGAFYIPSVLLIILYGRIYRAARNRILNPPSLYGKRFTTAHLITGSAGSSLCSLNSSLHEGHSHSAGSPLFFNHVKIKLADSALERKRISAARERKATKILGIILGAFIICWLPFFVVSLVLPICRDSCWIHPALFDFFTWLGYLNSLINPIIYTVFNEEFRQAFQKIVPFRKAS
5-hydroxytryptamine receptor 1D (Homo sapiens), sequence (P28221 whole entry): as the sequence (P28221 whole entry, looked up, one chain of several) above
5-HT1B/5-HT1F (Homo sapiens), sequence (P28222 whole entry, looked up, one chain of several): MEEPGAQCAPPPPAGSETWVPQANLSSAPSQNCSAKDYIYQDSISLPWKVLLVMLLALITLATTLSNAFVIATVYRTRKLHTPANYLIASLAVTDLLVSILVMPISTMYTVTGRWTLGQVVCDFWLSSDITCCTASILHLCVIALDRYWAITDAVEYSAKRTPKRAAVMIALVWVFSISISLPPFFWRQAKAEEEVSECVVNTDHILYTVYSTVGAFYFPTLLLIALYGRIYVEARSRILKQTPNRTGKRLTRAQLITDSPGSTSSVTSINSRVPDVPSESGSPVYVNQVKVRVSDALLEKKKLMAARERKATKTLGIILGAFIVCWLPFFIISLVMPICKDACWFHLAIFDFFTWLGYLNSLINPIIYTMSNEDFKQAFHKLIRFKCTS
5-hydroxytryptamine receptor 1B (Homo sapiens), sequence (P28222 whole entry): as the sequence (P28222 whole entry, looked up, one chain of several) above

Turning to `COc1c(NC(=O)c2ccc(F)cc2)cccc1C(=O)C1CCN(C)CC1`, the results for the Ratio Ki in test [1], in test [2] and in test [4] were 3.4, 0.5 and 4.3, respectively. In test [3], this compound gave a Ki of 0.61 µM.
In the case of `CN1CCC(C(=O)c2cccc(NC(=O)c3ccc(F)cc3)c2)CC1`, the figures for the Ratio Ki in [1] and in test [2] were 730 and 170, respectively. This compound yielded an Emax in test [5] of 79%. In addition, the affinity in test [3] corresponds to a Ki of 0.0051 µM. The compound further gave an inhibition in test [6] of less than 50%. Also, the outcome in test [7] was inactive. In test [8], the EC50 worked out at 0.087 µM.
`CN1CCC(C(=O)c2cc(F)cc(NC(=O)c3ccc(F)cc3)c2)CC1`: the Ratio Ki in test [2] came to 22. Besides, in test [3], the inhibition constant Ki was determined as 0.041 µM. For the same compound, the inhibition in test [6] and in test [10] was less than 50% throughout. The result in [9] and in [7] was inactive.
Regarding `CN1CCC(C(=O)c2cc(NC(=O)c3ccc(F)cc3)ccn2)CC1`, the outcome in test [11], in test [9] and in test [7] was inactive. Moreover, the inhibition in test [6], in [10] and in test [12] was less than 50% in each case.
On to `CN1CCC(C(=O)c2cncc(NC(=O)c3ccc(F)cc3)c2)CC1`, for which the Ratio Ki in test [1] amounted to 0.6; in test [2], 1. This compound registered a Ki in test [3] of 3.2 µM. In addition, the inhibition in [6] was less than 50%. In [7], the outcome was inactive.
`CN1CCC(C(=O)c2cccc(NC(=O)c3ccc(F)cc3)c2Cl)CC1`: the Ratio Ki was found to be 0.2 in test [1], 0.3 in [2] and 1.6 in test [4]. Also, the affinity in [3], expressed as Ki, was 1.7 µM.
`Cc1c(NC(=O)c2ccc(F)cc2)cccc1C(=O)C1CCN(C)CC1` displayed a Ki in [3] of 0.87 µM. For the same compound, the result in test [11], in [9] and in test [7] was inactive. The inhibition in test [6], in test [10] and in test [12] was less than 50% throughout.
Regarding `CN1CCC(c2c[nH]c3ccc(NC(=O)c4ccc(F)cc4)cc23)CC1`, the Ratio Ki in [1] is 98; in [2], 5; in test [4] it was 54.
For `CN1CCC(C(=O)c2cccc(NC(=O)c3ccc(F)cc3)n2)CC1`, the Ratio Ki in [1] was found to be 110; in test [2], 91. In test [5], the Emax is 90%. Moreover, in [3], the affinity, expressed as Ki, was 0.0095 µM. The inhibition in [6] was less than 50%. The outcome in test [7] was inactive. For the same compound, a half-maximal response in [8] (EC50) required 0.11 µM.
As to `CN1CCC(C(=O)c2ccc(F)c(NC(=O)c3ccc(F)cc3)c2)CC1`, in [2], the Ratio Ki was found to be 2. The compound further came in with a Ki in test [3] of 0.53 µM. For the same compound, the inhibition in [6] and in test [10] was less than 50% throughout. In addition, the result in [9] and in [7] was inactive.
`CN1CCC(C(=O)c2cccc(NC(=O)c3ccc(F)cc3)c2F)CC1`: in [5], the Emax was found to be 85%. This compound also yielded a Ki in test [3] of 0.0083 µM. Moreover, the result in test [11], in test [9] and in test [7] was inactive. The inhibition in test [6], in [10] and in test [12] was less than 50% in each case. The compound also returned an EC50 in [8] of 0.055 µM.
On to `CN1CCC(C(=O)c2cc(NC(=O)c3ccc(F)cc3)ccc2F)CC1`, for which the affinity in test [3] corresponds to a Ki of 1.3 µM. The outcome in test [11], in test [9] and in test [7] was inactive. For the same compound, the inhibition in test [6], in test [10] and in test [12] was less than 50% each time.
As to `CN1CCC(C(=O)c2cccc(NC(=O)c3ccc(F)cc3)c2O)CC1`, affinity in test [3] was put at a Ki of 1.1 µM. Also, the outcome in test [11] and in [9] was inactive. Also, in [4], the Ratio Ki was 2.5. The inhibition in [10] and in test [12] was less than 50% in each case.
In the case of `CN1CCC(C(=O)c2ccnc(NC(=O)c3ccc(F)cc3)c2)CC1`, the Ratio Ki in [1] came to 0.5; in test [2], 0.7; in test [4], 2. Further, in test [3], the Ki was 2.4 µM.

Source of the values: ChEMBL document CHEMBL3616417, “Discovery of selective N-[3-(1-methyl-piperidine-4-carbonyl)-phenyl]-benzamide-based 5-HT₁ F receptor agonists: Evolution from bicyclic to monocyclic cores” (Bioorg Med Chem Lett, 2015).
